Measured values: ChEMBL document CHEMBL1153507, “Synthesis, DNA intercalation and 3D QSAR analysis of cis-2,4,5-trisubstituted-1,3-dithiolanes as a novel class of antitumor agents” (2009)
Calls of active or inactive are those of the source. The rule behind the calls is not given here.

Legend:
Calf thymus DNA [1] = assay: Binding affinity to calf thymus DNA by spectroscopy; type: nucleic-acid assay; conditions: Bos taurus
Summary of the method: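 UV-vis titration of calf thymus DNA (10 µM final) in PBS, pH 7.4. Compound from a 10 mM PBS stock was added in sequential aliquots to final 4–40 µM, and spectra were recorded after each addition. Compounds were transparent at 200–360 nm.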

Calf thymus DNA [2] = assay: Binding affinity to calf thymus DNA by circular diachromic assay; type: nucleic-acid assay; conditions: Bos taurus
CCRF S-180 [3] = assay: Antitumor activity against mouse S180 cells implanted in ICR mouse assessed as tumor weight at 44.64 umol/kg/day, ip administered for 7 consecutive days after 24 hrs of tumor implantation measured after 24 hrs post dose; type: functional
Summary of the method: (§1)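 Male ICR mice aged 10–12 weeks, housed at 21 °C on a natural light cycle, carried S180 tumors. 24 h after implantation they were randomized into groups of 10. Daily ip dosing in 0.2 ml normal saline for 7 days: test agents 44.64 µmol/kg/day, cytarabine 89.28 µmol/kg/day, saline as negative control. Mice were killed 24 h after the last dose and tumors weighed. Inhibition = (control − treated)/control tumor weight. Mean ± SD.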

Calf thymus DNA [4] = assay: Binding affinity to calf thymus DNA assessed as hyperchromic effect by UV-vis spectrophotometry; conditions: Bos taurus
CCRF S-180 [5] = assay: Antitumor activity against mouse S180 cells xenografted in ip dosed ICR mouse assessed as inhibition of tumor weight administered for 7 consecutive days after 24 of hrs tumor implantation measured after 24 hrs post dose; type: functional, organism-based; summary of the method: as §1
CCRF S-180 [6] = assay: Antitumor activity against mouse S180 cells implanted in ICR mouse assessed as tumor weight at 89.28 umol/kg/day, ip administered for 7 consecutive days after 24 hrs of tumor implantation measured after 24 hrs post dose; type: functional; summary of the method: as §1

Which Activity (Calf thymus DNA [1]) does the source give for `NC(=O)CC[C@H](N)C(=O)OC[C@@H]1S[C@H](CC=O)S[C@@H]1COC(=O)[C@@H](N)CCC(N)=O` here?
The Activity was “Active”.

And the Activity (Calf thymus DNA [2])?
Its Activity is “Active”.

What about the Activity (CCRF S-180 [3]) of the same compound?
The Activity was 1.061 g.

And the Activity (Calf thymus DNA [4])?
The Activity was “Active”.

What does the source list for `N[C@@H](CO)C(=O)OC[C@@H]1S[C@H](CC=O)S[C@@H]1COC(=O)[C@@H](N)CO`?
Activity (Calf thymus DNA [1]): Active; Activity (Calf thymus DNA [2]): Active; Activity (CCRF S-180 [3]): 1.493 g; Activity (Calf thymus DNA [4]): Active

Which results are given for `CC(C)C[C@H](N)C(=O)OC[C@@H]1S[C@H](CC=O)S[C@@H]1COC(=O)[C@@H](N)CC(C)C`?
Activity (Calf thymus DNA [1]): Active; Activity (Calf thymus DNA [2]): Active; Activity (CCRF S-180 [3]): 1.296 g; Activity (Calf thymus DNA [4]): Active

Which results are given for `N[C@@H](Cc1c[nH]cn1)C(=O)OC[C@@H]1S[C@H](CC=O)S[C@@H]1COC(=O)[C@@H](N)Cc1c[nH]cn1`?
Activity (Calf thymus DNA [1]): Active; Activity (Calf thymus DNA [2]): Active; Activity (CCRF S-180 [3]): 1.076 g; Activity (Calf thymus DNA [4]): Active

What does the source list for `CC(C)[C@H](N)C(=O)OC[C@@H]1S[C@H](CC=O)S[C@@H]1COC(=O)[C@@H](N)C(C)C` (mixture of isomers)?
Activity (Calf thymus DNA [1]): Active; Activity (Calf thymus DNA [2]): Active; Activity (CCRF S-180 [3]): 1.114 g; Activity (Calf thymus DNA [4]): Active

What does the source list for `N[C@@H](CCC(=O)O)C(=O)OC[C@@H]1S[C@H](CC=O)S[C@@H]1COC(=O)[C@@H](N)CCC(=O)O`?
Activity (Calf thymus DNA [1]): Active; Activity (Calf thymus DNA [2]): Active; Activity (CCRF S-180 [3]): 1.051 g; Activity (Calf thymus DNA [4]): Active

Which Activity (Calf thymus DNA [1]) does the source give for `C[C@@H](O)[C@H](N)C(=O)OC[C@@H]1S[C@H](CC=O)S[C@@H]1COC(=O)[C@@H](N)[C@@H](C)O` here?
The Activity was “Active”.

What about the Activity (Calf thymus DNA [2]) of the same compound?
Its Activity is “Active”.

What about the Activity (CCRF S-180 [3]) of the same compound?
Its Activity is 1.087 g.

And the Activity (Calf thymus DNA [4])?
Its Activity is “Active”.

How did the Activity (Calf thymus DNA [1]) turn out when `NCC(=O)OC[C@@H]1S[C@H](CC=O)S[C@@H]1COC(=O)CN` was run?
Its Activity is “Active”.

What about the inhibition (CCRF S-180 [5]) of the same compound?
Its inhibition is “Dose-dependent effect”.

What about the Activity (Calf thymus DNA [2]) of the same compound?
The Activity was “Active”.

What about the Activity (CCRF S-180 [3]) of the same compound?
The Activity was 0.723 g.

And the Activity (Calf thymus DNA [4])?
The Activity was “Active”.

How did the Activity (Calf thymus DNA [1]) turn out when `CSCC[C@H](N)C(=O)OC[C@@H]1S[C@H](CC=O)S[C@@H]1COC(=O)[C@@H](N)CCSC` was run?
Its Activity is “Active”.

And the Activity (Calf thymus DNA [2])?
Its Activity is “Active”.

And the Activity (CCRF S-180 [3])?
Its Activity is 1.139 g.

What about the Activity (Calf thymus DNA [4]) of the same compound?
The Activity was “Active”.

For `NC(=O)C[C@H](N)C(=O)OC[C@@H]1S[C@H](CC=O)S[C@@H]1COC(=O)[C@@H](N)CC(N)=O`, which Activity (Calf thymus DNA [1]) is on record?
The Activity was “Active”.

What about the Activity (Calf thymus DNA [2]) of the same compound?
Its Activity is “Active”.

What about the Activity (CCRF S-180 [3]) of the same compound?
The Activity was 0.855 g.

And the Activity (Calf thymus DNA [4])?
The Activity was “Active”.

With `Nc1ccn([C@@H]2O[C@H](CO)[C@@H](O)[C@@H]2O)c(=O)n1` [CYTARABINE] as the compound, how does the Activity (CCRF S-180 [6]) read?
The Activity was 0.582 g.

What does the source list for `NCCCC[C@H](N)C(=O)OC[C@@H]1S[C@H](CC=O)S[C@@H]1COC(=O)[C@@H](N)CCCCN`?
Activity (Calf thymus DNA [1]): Active; Activity (Calf thymus DNA [2]): Active; Activity (CCRF S-180 [3]): 0.989 g; Activity (Calf thymus DNA [4]): Active

With `N[C@@H](Cc1ccccc1)C(=O)OC[C@@H]1S[C@H](CC=O)S[C@@H]1COC(=O)[C@@H](N)Cc1ccccc1` as the compound, how does the Activity (Calf thymus DNA [1]) read?
Its Activity is “Active”.

What about the inhibition (CCRF S-180 [5]) of the same compound?
The inhibition was “Dose-dependent effect”.

What about the Activity (Calf thymus DNA [2]) of the same compound?
The Activity was “Active”.

What about the Activity (CCRF S-180 [3]) of the same compound?
The Activity was 0.693 g.

And the Activity (Calf thymus DNA [4])?
The Activity was “Active”.

With `CC[C@H](C)[C@H](N)C(=O)OC[C@@H]1S[C@H](CC=O)S[C@@H]1COC(=O)[C@@H](N)[C@@H](C)CC` as the compound, how does the Activity (Calf thymus DNA [1]) read?
Its Activity is “Active”.

What about the Activity (Calf thymus DNA [2]) of the same compound?
The Activity was “Active”.

What about the Activity (CCRF S-180 [3]) of the same compound?
Its Activity is 1.064 g.

And the Activity (Calf thymus DNA [4])?
The Activity was “Active”.

What does the source list for `N=C(N)NCCC[C@H](N)C(=O)OC[C@@H]1S[C@H](CC=O)S[C@@H]1COC(=O)[C@@H](N)CCCNC(=N)N`?
Activity (Calf thymus DNA [1]): Active; Activity (Calf thymus DNA [2]): Active; Activity (CCRF S-180 [3]): 0.778 g; Activity (Calf thymus DNA [4]): Active

What does the source list for `N[C@@H](Cc1ccc(O)cc1)C(=O)OC[C@@H]1S[C@H](CC=O)S[C@@H]1COC(=O)[C@@H](N)Cc1ccc(O)cc1`?
Activity (Calf thymus DNA [1]): Active; inhibition (CCRF S-180 [5]): Dose-dependent effect; Activity (Calf thymus DNA [2]): Active; Activity (CCRF S-180 [3]): 0.529 g; Activity (Calf thymus DNA [4]): Active

Which results are given for `C[C@H](N)C(=O)OC[C@@H]1S[C@H](CC=O)S[C@@H]1COC(=O)[C@H](C)N`?
Activity (Calf thymus DNA [1]): Active; Activity (Calf thymus DNA [2]): Active; Activity (CCRF S-180 [3]): 1.213 g; Activity (Calf thymus DNA [4]): Active

`N[C@@H](Cc1c[nH]c2ccccc12)C(=O)OC[C@@H]1S[C@H](CC=O)S[C@@H]1COC(=O)[C@@H](N)Cc1c[nH]c2ccccc12` was tested. Which Activity (Calf thymus DNA [1]) did it give?
The Activity was “Active”.

And the Activity (Calf thymus DNA [2])?
Its Activity is “Active”.

And the Activity (CCRF S-180 [3])?
Its Activity is 0.954 g.

And the Activity (Calf thymus DNA [4])?
The Activity was “Active”.

With `O=CC[C@H]1S[C@@H](COC(=O)[C@@H]2CCCN2)[C@@H](COC(=O)[C@@H]2CCCN2)S1` as the compound, how does the Activity (Calf thymus DNA [1]) read?
Its Activity is “Active”.

What about the Activity (Calf thymus DNA [2]) of the same compound?
Its Activity is “Active”.

And the Activity (CCRF S-180 [3])?
Its Activity is 1.446 g.

What about the Activity (Calf thymus DNA [4]) of the same compound?
The Activity was “Active”.
